Source: ChEMBL document CHEMBL5154665, “Design, synthesis, biochemical evaluation, radiolabeling and in vivo imaging with high affinity class-IIa histone deacetylase inhibitor for molecular imaging and targeted therapy” (Eur J Med Chem, 2022)

Assays:
[1] = Inhibition of HDAC class 2a in human THP-1 cells using TFA-lysine as fluorogenic substrate by fluorescence microplate reader assay; assay type: cell-based
[2] = Inhibition of HDAC class 2a in human PANC-1 cells using TFA-lysine as fluorogenic substrate by fluorescence microplate reader assay; assay type: cell-based
[3] = Inhibition of HDAC class 2a in human L3.6pl cells using TFA-lysine as fluorogenic substrate by fluorescence microplate reader assay; assay type: cell-based
[4] = Inhibition of HDAC class 2a in human HT-29 cells using TFA-lysine as fluorogenic substrate by fluorescence microplate reader assay; assay type: cell-based
Summary of the method: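 HT-29 cells were plated at 200,000 cells/well in RPMI without phenol red with 0.1% FBS, with 100 µM Boc-Lys-TFA for class IIa or 200 µM Boc-Lys-Ac for class I/IIb. Compounds ran as an 11-point curve (5% final DMSO), with 5 µM trichostatin A as the positive control. Incubation was 3 h at 37 °C, then trypsin developer with Tween 80 for 1 h to lyse cells and release fluorophore.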

[5] = target: T1, Class 1 histone deacetylase (Homo sapiens, UniProt Q13547+O15379+Q92769+Q9BY41); assay: Inhibition of HDAC class 1 in human L3.6pl cells using TFA-lysine as fluorogenic substrate by fluorescence microplate reader assay; assay type: cell-based
[6] = Inhibition of HDAC class 2b in human PANC-1 cells using TFA-lysine as fluorogenic substrate by fluorescence microplate reader assay; assay type: cell-based
[7] = target: T1, Class 1 histone deacetylase; assay: Inhibition of HDAC class 1 in human HT-29 cells using Boc-Lys-Ac as substrate incubated for 3 hrs by microplate reader assay; assay type: cell-based
[8] = target: T2, Polyamine deacetylase HDAC10 (Homo sapiens, UniProt Q969S8); assay: Inhibition of recombinant human HDAC10 using fluorogenic substrate by fluorescence microplate reader assay
T2 sequence (Q969S8 whole entry): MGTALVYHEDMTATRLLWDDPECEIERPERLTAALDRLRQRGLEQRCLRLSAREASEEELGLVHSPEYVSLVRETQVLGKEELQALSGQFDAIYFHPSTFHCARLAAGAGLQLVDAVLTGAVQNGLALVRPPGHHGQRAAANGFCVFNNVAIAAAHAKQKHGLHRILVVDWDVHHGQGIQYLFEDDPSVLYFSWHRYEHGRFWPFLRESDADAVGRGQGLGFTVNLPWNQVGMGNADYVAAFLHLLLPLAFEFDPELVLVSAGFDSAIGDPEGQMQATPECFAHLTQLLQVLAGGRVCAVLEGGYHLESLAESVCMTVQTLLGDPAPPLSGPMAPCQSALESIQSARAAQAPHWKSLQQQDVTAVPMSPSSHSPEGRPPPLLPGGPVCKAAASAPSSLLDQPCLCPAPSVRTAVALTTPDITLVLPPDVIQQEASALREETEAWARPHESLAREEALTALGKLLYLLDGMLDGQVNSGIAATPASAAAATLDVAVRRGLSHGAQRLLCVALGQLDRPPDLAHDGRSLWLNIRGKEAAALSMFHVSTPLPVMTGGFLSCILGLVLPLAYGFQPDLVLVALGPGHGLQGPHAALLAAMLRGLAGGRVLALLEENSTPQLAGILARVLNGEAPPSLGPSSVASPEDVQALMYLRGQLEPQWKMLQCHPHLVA
Summary of the method: (§1)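 Recombinant human HDAC isoforms were tested at 9 inhibitor dilutions in commercial fluorogenic enzyme kits, per the manufacturer's protocol. For class IIa enzymes, deacetylation of a TFA-lysine substrate lets trypsin release a fluorophore, read on a microplate reader. IC50 came from a nonlinear fit of % HDAC activity inhibition against compound concentration.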

[9] = target: T3, Protein deacetylase HDAC6 (Homo sapiens, UniProt Q9UBN7); assay: Inhibition of recombinant human HDAC6 using fluorogenic substrate by fluorescence microplate reader assay; summary of the method: as §1
T3 sequence (Q9UBN7 whole entry): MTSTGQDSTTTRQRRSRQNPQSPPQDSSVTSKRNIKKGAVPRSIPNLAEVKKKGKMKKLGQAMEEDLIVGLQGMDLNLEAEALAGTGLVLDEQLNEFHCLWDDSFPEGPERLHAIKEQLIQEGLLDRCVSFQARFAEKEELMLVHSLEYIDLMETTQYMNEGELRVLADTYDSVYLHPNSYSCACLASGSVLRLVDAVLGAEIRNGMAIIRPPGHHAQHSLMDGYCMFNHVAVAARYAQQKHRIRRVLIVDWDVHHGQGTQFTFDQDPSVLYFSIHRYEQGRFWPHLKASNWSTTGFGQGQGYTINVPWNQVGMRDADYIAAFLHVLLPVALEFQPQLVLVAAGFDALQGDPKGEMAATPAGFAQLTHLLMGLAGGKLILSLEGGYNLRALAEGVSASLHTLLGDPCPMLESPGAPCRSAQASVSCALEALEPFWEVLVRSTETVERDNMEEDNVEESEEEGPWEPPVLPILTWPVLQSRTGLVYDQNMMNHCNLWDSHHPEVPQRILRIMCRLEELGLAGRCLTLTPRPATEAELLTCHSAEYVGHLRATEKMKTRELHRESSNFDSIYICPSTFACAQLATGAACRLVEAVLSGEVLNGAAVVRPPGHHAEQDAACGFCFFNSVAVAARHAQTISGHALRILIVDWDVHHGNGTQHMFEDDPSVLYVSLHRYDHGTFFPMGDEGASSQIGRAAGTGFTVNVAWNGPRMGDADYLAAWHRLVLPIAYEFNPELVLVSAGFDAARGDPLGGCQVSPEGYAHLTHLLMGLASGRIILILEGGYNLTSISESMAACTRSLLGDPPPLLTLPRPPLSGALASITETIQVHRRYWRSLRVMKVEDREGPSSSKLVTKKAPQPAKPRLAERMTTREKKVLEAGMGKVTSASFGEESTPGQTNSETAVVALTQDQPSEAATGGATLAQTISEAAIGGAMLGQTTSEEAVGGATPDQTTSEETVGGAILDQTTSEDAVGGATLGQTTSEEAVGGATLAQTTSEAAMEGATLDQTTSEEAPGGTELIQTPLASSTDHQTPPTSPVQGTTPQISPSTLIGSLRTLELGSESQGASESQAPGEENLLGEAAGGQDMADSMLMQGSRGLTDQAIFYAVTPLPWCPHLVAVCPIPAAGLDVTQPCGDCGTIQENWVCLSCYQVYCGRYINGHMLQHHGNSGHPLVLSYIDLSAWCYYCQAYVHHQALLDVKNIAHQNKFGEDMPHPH

CC(C)(CNC(=O)c1cccc(-c2noc(C(F)(F)F)n2)c1)c1coc(-c2ccccc2)n1
IC50 [1]: 0.887 µM | IC50 [2]: 0.888 µM | IC50 [3]: 0.893 µM | IC50 [4]: 1 µM | IC50 [5]: > 5 µM | IC50 [6]: > 5 µM | IC50 [7]: > 50 µM | IC50 [8]: > 5 µM | IC50 [9]: > 5 µM
